Assay results as given in ChEMBL document CHEMBL1147862, “Studies on synthesis and pharmacological activities of 3,6-disubstituted-1,2,4-triazolo[3,4-b]-1,3,4-thiadiazoles and their dihydro analogues” (2007).

Legend:
Type in all cases: functional
Mus musculus [1] = experiment: Analgesic activity in Swiss mouse assessed as increase in reaction time at 20 mg/kg, po after 30 mins by Eddy's hot plate technique
Method in brief: (§1)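 Swiss mice of either sex, 25–35 g, placed one at a time on a hot plate held at 55 °C. End point is paw licking or jumping, whichever comes first, with a 15 s cut-off to avoid paw injury. Reaction time is recorded and reported as percent increase in reaction time.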

Mus musculus [2] = experiment: Analgesic activity in Swiss mouse assessed as increase in reaction time at 20 mg/kg, po after 60 mins by Eddy's hot plate technique; method in brief: as §1
Mus musculus [3] = experiment: Analgesic activity in Swiss mouse assessed as increase in reaction time at 20 mg/kg, po after 90 mins by Eddy's hot plate technique; method in brief: as §1
Candida albicans [4] = experiment: Antifungal activity against Candida albicans at 10 ug/ml by paper disc method; details: read-out: IZ
Candida albicans [5] = experiment: Antifungal activity against Candida albicans at 20 ug/ml by paper disc method; details: read-out: IZ
Candida albicans [6] = experiment: Antifungal activity against Candida albicans at 30 ug/ml by paper disc method; details: read-out: IZ
Aspergillus niger [7] = experiment: Antifungal activity against Aspergillus niger at 10 ug/ml by paper disc method; details: read-out: IZ
Aspergillus niger [8] = experiment: Antifungal activity against Aspergillus niger at 20 ug/ml by paper disc method; details: read-out: IZ
Aspergillus niger [9] = experiment: Antifungal activity against Aspergillus niger at 30 ug/ml by paper disc method; details: read-out: IZ
Escherichia coli [10] = experiment: Antibacterial activity against Escherichia coli at 10 ug/ml by agar plate diffusion technique; details: read-out: IZ
Escherichia coli [11] = experiment: Antibacterial activity against Escherichia coli at 20 ug/ml by agar plate diffusion technique; details: read-out: IZ
Escherichia coli [12] = experiment: Antibacterial activity against Escherichia coli at 30 ug/ml by agar plate diffusion technique; details: read-out: IZ
Pseudomonas aeruginosa [13] = experiment: Antibacterial activity against Pseudomonas aeruginosa at 10 ug/ml by agar plate diffusion technique; details: read-out: IZ
Pseudomonas aeruginosa [14] = experiment: Antibacterial activity against Pseudomonas aeruginosa at 20 ug/ml by agar plate diffusion technique; details: read-out: IZ
Pseudomonas aeruginosa [15] = experiment: Antibacterial activity against Pseudomonas aeruginosa at 30 ug/ml by agar plate diffusion technique; details: read-out: IZ
Bacillus subtilis [16] = experiment: Antibacterial activity against Bacillus subtilis at 10 ug/ml by agar plate diffusion technique; details: read-out: IZ
Bacillus subtilis [17] = experiment: Antibacterial activity against Bacillus subtilis at 20 ug/ml by agar plate diffusion technique; details: read-out: IZ
Bacillus subtilis [18] = experiment: Antibacterial activity against Bacillus subtilis at 30 ug/ml by agar plate diffusion technique; details: read-out: IZ
Staphylococcus aureus [19] = experiment: Antibacterial activity against Staphylococcus aureus at 10 ug/ml by agar plate diffusion technique; details: read-out: IZ
Staphylococcus aureus [20] = experiment: Antibacterial activity against Staphylococcus aureus at 20 ug/ml by agar plate diffusion technique; details: read-out: IZ
Staphylococcus aureus [21] = experiment: Antibacterial activity against Staphylococcus aureus at 30 ug/ml by agar plate diffusion technique; details: read-out: IZ
Rattus norvegicus [22] = experiment: Antiinflammatory activity in Wistar Albino rat assessed as inhibition of carrageenan-induced paw oedema at 20 mg/kg after 1 hr relative to control
Method in brief: (§2)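 Wistar albino rats, 150–200 g, six per group, dosed orally with a 20 mg/kg suspension; control gets 0.1 ml 1% gum acacia. After 30 min, 0.1 ml 1% carrageenan in saline is injected subplantar into the right hind paw. Paw volume is read by plethysmograph at 0–4 h. Inhibition = 100(1 − Vtest/Vcontrol) on mean volume increase.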

Rattus norvegicus [23] = experiment: Antiinflammatory activity in Wistar Albino rat assessed as inhibition of carrageenan-induced paw oedema at 20 mg/kg after 2 hrs relative to control; method in brief: as §2
Rattus norvegicus [24] = experiment: Antiinflammatory activity in Wistar Albino rat assessed as inhibition of carrageenan-induced paw oedema at 20 mg/kg after 3 hrs relative to control; method in brief: as §2
Rattus norvegicus [25] = experiment: Antiinflammatory activity in Wistar Albino rat assessed as inhibition of carrageenan-induced paw oedema at 20 mg/kg after 4 hrs relative to control; method in brief: as §2

Compound | Activity (Mus musculus [1]) | Activity (Mus musculus [2]) | Activity (Mus musculus [3]) | zone of inhibition at 10 µg/mL (Candida albicans [4]) | zone of inhibition at 20 µg/mL (Candida albicans [5]) | zone of inhibition at 30 µg/mL (Candida albicans [6]) | zone of inhibition at 10 µg/mL (Aspergillus niger [7]) | zone of inhibition at 20 µg/mL (Aspergillus niger [8]) | zone of inhibition at 30 µg/mL (Aspergillus niger [9]) | zone of inhibition at 10 µg/mL (Escherichia coli [10]) | zone of inhibition at 20 µg/mL (Escherichia coli [11]) | zone of inhibition at 30 µg/mL (Escherichia coli [12]) | zone of inhibition at 10 µg/mL (Pseudomonas aeruginosa [13]) | zone of inhibition at 20 µg/mL (Pseudomonas aeruginosa [14]) | zone of inhibition at 30 µg/mL (Pseudomonas aeruginosa [15]) | zone of inhibition at 10 µg/mL (Bacillus subtilis [16]) | zone of inhibition at 20 µg/mL (Bacillus subtilis [17]) | zone of inhibition at 30 µg/mL (Bacillus subtilis [18]) | zone of inhibition at 10 µg/mL (Staphylococcus aureus [19]) | zone of inhibition at 20 µg/mL (Staphylococcus aureus [20]) | other results
COc1ccc(Cl)c(-c2nnc3sc(-c4cc(C)nc5ccccc45)nn23)c1 | 7.6% | 12.65% | 21.06% | 6.18 mm | 13.8 mm | 18.8 mm | 5.62 mm | 12.6 mm | 18.5 mm | 5.16 mm | 9.12 mm | 16.7 mm | 5.31 mm | 10.3 mm | 16.1 mm | 7.06 mm | 11.1 mm | 16.4 mm | 6.89 mm | 12.1 mm | zone of inhibition at 30 µg/mL (Staphylococcus aureus [21]): 16.1 mm; inhibition in vivo at 20 mg/kg (Rattus norvegicus [22]): 8.68%; inhibition in vivo at 20 mg/kg (Rattus norvegicus [23]): 20.2%; inhibition in vivo at 20 mg/kg (Rattus norvegicus [24]): 24.1%; inhibition in vivo at 20 mg/kg (Rattus norvegicus [25]): 27.4%
Cc1cc(-c2nn3c(-c4ccoc4C)nnc3s2)c2ccccc2n1 | 6.04% | 11.35% | 20.34% | 5.84 mm | 12.6 mm | 19 mm | 6 mm | 13.5 mm | 17.4 mm | 6.28 mm | 10.5 mm | 17 mm | 6 mm | 11.8 mm | 16.8 mm | 7.38 mm | 12.5 mm | 17.1 mm | 7.1 mm | 13.7 mm | zone of inhibition at 30 µg/mL (Staphylococcus aureus [21]): 17.9 mm; inhibition in vivo at 20 mg/kg (Rattus norvegicus [22]): 7.23%; inhibition in vivo at 20 mg/kg (Rattus norvegicus [23]): 13.4%; inhibition in vivo at 20 mg/kg (Rattus norvegicus [24]): 18.6%; inhibition in vivo at 20 mg/kg (Rattus norvegicus [25]): 26.3%
COc1ccc(Cl)c(-c2nnc3sc(-c4ccnc5ccccc45)nn23)c1 | 7.69% | 17.24% | 23.84% | 6.48 mm | 13.9 mm | 18 mm | 6.4 mm | 12.8 mm | 19.1 mm | 8.28 mm | 14.5 mm | 18.8 mm | 7.82 mm | 13.3 mm | 18.7 mm | 7.68 mm | 13.1 mm | 18.8 mm | 7.21 mm | 13.2 mm | zone of inhibition at 30 µg/mL (Staphylococcus aureus [21]): 18.1 mm; inhibition in vivo at 20 mg/kg (Rattus norvegicus [22]): 11.1%; inhibition in vivo at 20 mg/kg (Rattus norvegicus [23]): 14.3%; inhibition in vivo at 20 mg/kg (Rattus norvegicus [24]): 18.6%; inhibition in vivo at 20 mg/kg (Rattus norvegicus [25]): 20.9%
COc1ccc(Cc2nnc3sc(-c4cc(C)nc5ccccc45)nn23)cc1OC | 5.96% | 11.05% | 20.14% | 5.48 mm | 12 mm | 17.5 mm | 6.25 mm | 13 mm | 16.7 mm | 5.25 mm | 8.8 mm | 16 mm | 5.26 mm | 10.1 mm | 16.1 mm | 6.29 mm | 10.2 mm | 16.1 mm | 6.72 mm | 11.7 mm | zone of inhibition at 30 µg/mL (Staphylococcus aureus [21]): 16.6 mm; inhibition in vivo at 20 mg/kg (Rattus norvegicus [22]): 10.2%; inhibition in vivo at 20 mg/kg (Rattus norvegicus [23]): 13.2%; inhibition in vivo at 20 mg/kg (Rattus norvegicus [24]): 21.2%; inhibition in vivo at 20 mg/kg (Rattus norvegicus [25]): 24.9%
COc1ccc(Cc2nnc3sc(-c4ccnc5ccccc45)nn23)cc1OC | 7.55% | 16.8% | 21.96% | 6.14 mm | 13.7 mm | 17.8 mm | 6.32 mm | 13 mm | 18 mm | 7.85 mm | 14.4 mm | 18.6 mm | 7.7 mm | 14.1 mm | 18.2 mm | 7.4 mm | 13.3 mm | 18.7 mm | 6.96 mm | 12.6 mm | zone of inhibition at 30 µg/mL (Staphylococcus aureus [21]): 18.3 mm; inhibition in vivo at 20 mg/kg (Rattus norvegicus [22]): 14.6%; inhibition in vivo at 20 mg/kg (Rattus norvegicus [23]): 17.1%; inhibition in vivo at 20 mg/kg (Rattus norvegicus [24]): 19.1%; inhibition in vivo at 20 mg/kg (Rattus norvegicus [25]): 24.8%
Cc1occc1-c1nnc2sc(-c3cc(-c4ccccc4)nc4ccccc34)nn12 | 4.86% | 14.48% | 21.1% | 6.27 mm | 14.8 mm | 19.4 mm | 5.92 mm | 11 mm | 17.7 mm | 7.64 mm | 13.2 mm | 17.4 mm | 7.12 mm | 12 mm | 17.3 mm | 6.16 mm | 11.8 mm | 16.9 mm | 6.18 mm | 12.7 mm | zone of inhibition at 30 µg/mL (Staphylococcus aureus [21]): 17.5 mm; inhibition in vivo at 20 mg/kg (Rattus norvegicus [22]): 11.8%; inhibition in vivo at 20 mg/kg (Rattus norvegicus [23]): 14.5%; inhibition in vivo at 20 mg/kg (Rattus norvegicus [24]): 16.4%; inhibition in vivo at 20 mg/kg (Rattus norvegicus [25]): 24.4%
